In experiment [1] the test system is Mus musculus. The experiment is described as follows: In vivo 50% effective dose tested against Plasmodium berghei NK65 infected mice (Mus musculus), after intraperitoneal administration. It is filed as functional. Particulars: ip. In a few lines: (§1)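 Mice infected with P. berghei, in groups of five, were given the compounds intraperitoneally in olive oil at various concentrations. Dosing was once daily on days 0–3. Parasitemia was determined on day 4, and ED values were derived by a previously reported protocol.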

Experiment [2] concerns Mus musculus. The experiment in a line: In vivo 50% effective dose tested against Plasmodium berghei NK65 infected mice (Mus musculus), after oral administration. It is filed as functional. In short, it runs like this: (§2)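 Mice infected with P. berghei, in groups of five, were given the compounds orally in olive oil at various concentrations. Dosing was once daily on days 0–3. Parasitemia was determined on day 4, and ED values were derived by a previously reported protocol.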

Experiment [3] concerns Mus musculus. The experiment is described as follows: In vivo 90% effective dose tested against Plasmodium berghei NK65 infected mice (Mus musculus), after intraperitoneal administration. To be noted: ip. It is filed as functional. In a few lines: as §1
The subject of experiment [4] is Mus musculus. The experiment is described as follows: In vivo 90% effective dose tested against Plasmodium berghei NK65 infected mice (Mus musculus), after oral administration. It is filed as functional. In short, it runs like this: as §2
The subject of experiment [5] is FM3A. The experiment is described as follows: (§3) In vitro antimalarial activity against Plasmodium falciparum. Format: functional.
For experiment [6], the system named is FM3A. The experiment is described as follows: Mammalian cell cytotoxicity assessed against mouse mammary tumor FM3A cells. It is filed as functional, cell-based. In a few lines:
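Mouse mammary tumor FM3A cells in culture used as a mammalian cytotoxicity control; EC50 determined by a previously reported protocol. Selectivity is the mean EC50 for FM3A cells divided by the mean EC50 for P. falciparum.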

In another experiment the test system is Plasmodium falciparum. The description is as §3. Format: functional, organism-based.
Experiment [7] has as its system Mus musculus. The experiment in a line: In vivo […] effective dose tested against Plasmodium berghei NK 65 infected mice (Mus musculus), after intraperitoneal administration. To be noted: ip. It is filed as functional. In short, it runs like this:
as §1

The structures appear in SMILES notation.

The record followed here is ChEMBL document CHEMBL1135896, “Synthesis and notable antimalarial activity of acyclic peroxides, L-(alkyldioxy)-L-(methyldioxy)cyclododecanes” (J Med Chem, 2002).

`C[C@@H]1CC[C@H]2[C@@H](C)C(=O)O[C@@H]3O[C@@]4(C)CC[C@@H]1[C@]32OO4` [ARTEMISININ]: the ED50 (in general, the dose at which the effect has come halfway, by size or by number of responders) in the experiment with Mus musculus [1] was 5.4 mg/kg; in the experiment with Mus musculus [2], 13 mg/kg. The ED90 with Mus musculus [3] was determined as 32 mg/kg; with Mus musculus [4], 89 mg/kg. Moreover, the Selectivity ratio in the experiment on FM3A [5] is 1000.
Turning to `C=C(C)COOC1(OOCC(=C)C)CCCCCCCCCCC1`, the figures for the EC50 with FM3A [6] and in the experiment with Plasmodium falciparum were 38 µM and 1.5 µM, respectively. For the same compound, the Selectivity ratio in the experiment with FM3A [5] is 25.
In the case of `COOC1(OOCCC(=O)O)CCCCCCCCCCC1`, the EC50 (in general, the concentration needed to bring the measured effect to its halfway point) came out at 0.45 µM in the experiment with FM3A [6] and 5 µM in the experiment on Plasmodium falciparum.
On to `CCOOC1(OOCC)CCCCCCCCCCC1`, for which the EC50 was found to be 10 µM in the experiment with FM3A [6] and 0.2 µM with Plasmodium falciparum. The ED50 was 41 mg/kg in the experiment with Mus musculus [1] and 64 mg/kg in the experiment with Mus musculus [7]. The Selectivity ratio with FM3A [5] is 50.
Turning to `COOC1(OOCCCCCCO)CCCCCCCCCCC1`, the values for the EC50 in the experiment with FM3A [6] and in the experiment on Plasmodium falciparum were 1.6 µM and 0.072 µM, respectively. In the experiment with Mus musculus [1], this compound gave an ED50 of 30 mg/kg. The compound also returned an ED90 in the experiment with Mus musculus [3] of 60 mg/kg. For the same compound, in the experiment with FM3A [5], the Selectivity ratio is listed as 22.
Take `COOC1(OOC)CCCCCCCCCCC1`: the EC50 amounted to 1.5 µM in the experiment with FM3A [6] and 0.086 µM with Plasmodium falciparum. Besides, the ED50 was 13 mg/kg in the experiment with Mus musculus [1] and 30 mg/kg in the experiment on Mus musculus [2]. The values for the ED90 in the experiment with Mus musculus [3] and in the experiment on Mus musculus [4] were 20 mg/kg and 60 mg/kg, respectively. In addition, the Selectivity ratio with FM3A [5] is given as 17.
For the compound `CCOC(C)OOC1(OOC)CCCCCCCCCCC1` (stereo unspecified), the EC50 in the experiment with FM3A [6] was 12 µM; with Plasmodium falciparum it was 0.29 µM. Moreover, the Selectivity ratio with FM3A [5] came to 41.
In the same order, the values of `CCCOOC1(OOCCC)CCCCCCCCCCC1` are 12 µM, 1.8 µM and 7.
In the same order, the values of `COOC1(OOC(C)(C)OC)CCCCCCCCCCC1` are 7.3 µM, 0.24 µM and 30.
For `CCCCOOC1(OOCCCC)CCCCCCCCCCC1`, the values for the EC50 in the experiment on FM3A [6] and in the experiment with Plasmodium falciparum were 8.5 µM and 2.1 µM, respectively. For the same compound, in the experiment on FM3A [5], the Selectivity ratio is 4.
On the same counts, the results for `COOC1(OOCCCCCCOC2CCOCC2)CCCCCCCCCCC1` are 7.6 µM, 0.9 µM and 8.
On to `COOC1(OC)CCCCCCCCCCC1`, for which the EC50 with FM3A [6] is 19 µM; in the experiment with Plasmodium falciparum it was 0.08 µM. In the experiment with Mus musculus [1], this compound returned an ED50 of 30 mg/kg. Moreover, in the experiment on Mus musculus [3], the ED90 was determined as 68 mg/kg. For the same compound, in the experiment with FM3A [5], the Selectivity ratio is 238.
Turning to `CCCOOC1(OC)CCCCCCCCCCC1`, the EC50 in the experiment on FM3A [6] was over 37 µM; in the experiment on Plasmodium falciparum, 0.62 µM. For the same compound, the Selectivity ratio with FM3A [5] was over 60.
As for `CCCCOOC1(OOC)CCCCCCCCCCC1`, the EC50 came to 20 µM with FM3A [6] and 0.22 µM in the experiment on Plasmodium falciparum. This compound showed an ED50 in the experiment on Mus musculus [1] of 35 mg/kg. The compound also returned an ED90 with Mus musculus [3] of 80 mg/kg. Further, the Selectivity ratio in the experiment on FM3A [5] was found to be 91.
For the compound `C=CCCOOC1(OOC)CCCCCCCCCCC1`, the EC50 in the experiment with FM3A [6] came out at 6 µM; in the experiment on Plasmodium falciparum, 0.38 µM. Also, the Selectivity ratio with FM3A [5] is listed as 16.
On the same counts, the results for `C=C(C)COOC1(OOC)CCCCCCCCCCC1` are 17 µM, 1.3 µM and 13.
In the same order, the values of `COOC1(OOCCCc2ccccc2)CCCCCCCCCCC1` are 34 µM, 1 µM and 34.
For `CCCCC(CCCC)(OC)OOCC`, the EC50 was over 48 µM with FM3A [6] and 8.6 µM in the experiment with Plasmodium falciparum. Also, the Selectivity ratio in the experiment with FM3A [5] is over 6.
In the same order, the values of `COOC1(OOCCCCCCI)CCCCCCCCCCC1` are 86 µM, 0.74 µM and 116.
In the same order, the values of `COOC1(OOCCC(=O)OC)CCCCCCCCCCC1` are 1.4 µM, 0.23 µM and 6.
In the same order, the values of `C=C(C)COOC(CCCC)(CCCC)OOC` are 15 µM, 1.6 µM and 9.
As to `COOC1(OOCCCCCC(=O)O)CCCCCCCCCCC1`, the values for the EC50 in the experiment with FM3A [6] and in the experiment with Plasmodium falciparum were 14 µM and 0.27 µM, respectively. For the same compound, the Selectivity ratio in the experiment on FM3A [5] is given as 52.
As for `C=CCOOC1(OOCC=C)CCCCCCCCCCC1`, the EC50 in the experiment on FM3A [6] worked out at 14 µM; with Plasmodium falciparum, 1.6 µM. Also, in the experiment on FM3A [5], the Selectivity ratio was 9.
Turning to `CCOOC1(OC)CCCCCCCCCCC1`, the figures for the half-maximal effective concentration (EC50) with FM3A [6] and in the experiment on Plasmodium falciparum were 26 µM and 0.23 µM, respectively. Moreover, the ED50 in the experiment on Mus musculus [1] was over 100 mg/kg. Further, the Selectivity ratio in the experiment with FM3A [5] is listed as 113.
